Results published in ChEMBL document CHEMBL1134668, “Hydrazinonaphthalene and azonaphthalene thrombopoietin mimics are nonpeptidyl promoters of megakaryocytopoiesis” (J Med Chem, 2001).

Key:
[1] = biological target: T1, Thrombopoietin receptor (Homo sapiens) (UniProt P40238); assay: Thrombopoietin luciferase activity in BAF-3 cells; assay type: cell-based; conditions: BaF3
T1 sequence (whole entry): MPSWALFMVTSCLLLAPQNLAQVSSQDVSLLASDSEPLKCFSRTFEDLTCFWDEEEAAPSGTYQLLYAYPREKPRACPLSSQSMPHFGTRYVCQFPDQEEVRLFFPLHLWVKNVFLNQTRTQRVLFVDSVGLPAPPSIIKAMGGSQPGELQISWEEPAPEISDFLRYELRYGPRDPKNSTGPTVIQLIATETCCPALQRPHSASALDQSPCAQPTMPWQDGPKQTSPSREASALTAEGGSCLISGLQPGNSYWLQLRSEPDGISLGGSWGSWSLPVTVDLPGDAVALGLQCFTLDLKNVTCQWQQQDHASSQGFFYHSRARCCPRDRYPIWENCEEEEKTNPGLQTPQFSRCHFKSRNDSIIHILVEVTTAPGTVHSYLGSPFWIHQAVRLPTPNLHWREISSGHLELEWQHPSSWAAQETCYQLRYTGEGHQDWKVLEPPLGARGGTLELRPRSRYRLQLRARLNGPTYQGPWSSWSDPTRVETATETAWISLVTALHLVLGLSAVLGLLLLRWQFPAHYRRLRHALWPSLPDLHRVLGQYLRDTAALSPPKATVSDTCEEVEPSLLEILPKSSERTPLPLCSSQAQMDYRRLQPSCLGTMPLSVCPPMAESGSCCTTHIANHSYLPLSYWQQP

[2] = Effective concentration required to inhibit UT7/TPO cell proliferation was determined.; assay type: functional, cell-based; conditions: Homo sapiens
In short: (§1)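 UT7/TPO cells kept in IMDM/10% FBS/glutamine plus rhTPO, starved overnight without TPO. Cells (0.2 × 10^6/mL) in starving medium incubated with compounds (0.32% DMSO final) or rhTPO, 37 °C, 5% CO2, 72 h. Pellet DNA content read by BrdU kit. Mean value over control as % of maximal-TPO response, duplicates, plotted vs concentration for EC50.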

[3] = Compound tested for UT7/TPO cell proliferation activity (%TPO) using proliferation assay.; assay type: functional, Homo sapiens; in short: as §1
[4] = biological target: T2, Thrombopoietin receptor (Homo sapiens, UniProt P40238); assay: Effective concentration for thrombopoietin luciferase activity was determined in BAF-3 cells; assay type: cell-based, BaF3
T2 sequence (P40238 whole entry): T1 sequence (whole entry)

[5] = Effective concentration (EC50) required to inhibit CD34 cell differentiation; assay type: functional; conditions: Homo sapiens
In short: (§2)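 Human bone marrow CD34+ cells from light density marrow cells (2 × 10^6 cells/mL) in IMDM with 20% v/v FCS and rhSCF 100 ng/mL, cultured with sample or TPO (maximal 100 ng/mL) for 10 days at 5% CO2 and 4% O2. Stained with FITC-anti-CD41 and FITC-anti-IgG1 isotype control, formaldehyde-fixed, flow cytometry; %CD41 = CD41 positive minus isotype positive.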

[6] = Compound tested for CD34+ cell differentiation activity (%TPO) using CD34+ differentiation assay; assay type: functional, Homo sapiens; in short: as §2

Efficacy [1]	EC50 [4]	EC50 [5]	SMILES	EC50 [2]	Efficacy [3]	TPO [3]	TPO [6]
34%	2000 nM		Cc1[nH]n(-c2cccc(Cl)c2)c(=O)c1/N=N/c1c(O)cc(S(=O)(=O)O)c2ccccc12	500 nM	45%		
86%	20 nM	30 nM	Cc1[nH]n(-c2ccc(C(C)(C)C)cc2)c(=O)c1/N=N/c1c(O)cc(S(=O)(=O)O)c2ccccc12			100%	100%
